Results from PMC10351452 (Autophagy, 2023).

Tests used:
[1] = test system: BCL2L1(BCL-XL)-BAX interaction; test: PCA lysate mixing protocol BCL2L1-L1 + BAX-L2; format: biochemical; conditions: 1 µM ABT-737 incubated with BCL2L1-L1 lysate 1 h prior to BAX-L2 lysate
[2] = test system: autophagosomes and autolysosomes in RFP-GFP-LC3B PANC1 cells; test: Autophagy flux assay in RFP-GFP-LC3B PANC1 stable cells; format: cell-based, human; conditions: RFP-GFP-LC3B PANC1, CQ 10 µM, 24 h
Summary of the method: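 PANC1 cells transfected with an RFP-GFP-LC3B vector and kept two weeks under puromycin to give a stable polyclonal line. Plated on coverslips at 3X105 cells/well and treated next day, with CQ 10 µM as a comparator. After 24 h: DAPI stain, 4% paraformaldehyde fixation, confocal imaging. Autophagosomes RFP+GFP+; autolysosomes counted as red minus green dots per cell. Normalised to DMSO, mean ± SD, n = 3 biological repeats, two-way ANOVA/Sidak.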

NCI-H1299 cells = test: Cell viability; format: cell-based, human; conditions: CQ, 4 days
Summary of the method: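 HEC-1A (DMEM/F12) and NCI-H1299 (RPMI) cells, media with 10% FBS, plated at 2000 cells/well and treated next day with test compound 10 µM. CQ 10 µM was used in HEC-1 cells. CellTiter-Glo luminescence read after 4 days and expressed as growth relative to DMSO. Mean ± SD; n = 11 for HEC-1A, n = 6 for NCI-H1299. One-way ANOVA with Tukey.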

PANC1 cells = test: Cell viability; format: cell-based, human; conditions: CQ 10 µM, day 4; stated as similar to compound 189
[3] = test system: NCI-H460 human lung cancer cells; test: Cell viability; format: cell-based; conditions: CQ 10 µM, 4 days

CN(C)CC[C@H](CSc1ccccc1)Nc1ccc(S(=O)(=O)NC(=O)c2ccc(N3CCN(Cc4ccccc4-c4ccc(Cl)cc4)CC3)cc2)cc1[N+](=O)[O-] [ABT-737]
luminescence in BCL2L1-L1/BAX-L2 PCA [1]: significant decrease in luminescence

CCN(CC)CCCC(C)Nc1ccnc2cc(Cl)ccc12 (centres unmarked) [CQ, chloroquine]
number of autophagosomes and autolysosomes per cell [2]: shift toward increased number of autophagosomes at the expense of autolysosomes
response of NCI-H1299 cells (viability) (NCI-H1299 cells): did not respond
reduction of growth of PANC1 cells (PANC1 cells): > 50%
effect on growth of NCI-H460 cells [3]: no effect
